# CHO-K1 Ca ag: counter-screen for M1 agonists: effect in parental CHO-K1 cells | activation, % at 3 µM | hit rate 0.48% among 360,000 | Fluo-8 calcium fluorescence; scaled to maximal ATP response, vehicle zero; in the data active = activation above about 15%;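 note: untransfected CHO-K1 host cells lacking M1 receptor as counterscreen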
# OX1R antag-1: OX1R (HCRTR1) antagonists, primary screen, fluorescence, CHO/OX1R cells, Fluo-8 calcium, orexin A; Orexin/Hypocretin receptor type 1 (Homo sapiens), O43613; Fluo-8 calcium fluorescence; inhibition, % at 5 µM; hit rate 0.43% among 330,000; AID 434989, 2010;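 active = inhibition above its plate's threshold, mean inhibition of all tested compounds on the plate plus 3 SD, cut at about 37% in these data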;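 note: 0% = orexin A challenge wells and 100% = SB-334867-A antagonist wells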
# Target sequence (O43613 whole entry, looked up): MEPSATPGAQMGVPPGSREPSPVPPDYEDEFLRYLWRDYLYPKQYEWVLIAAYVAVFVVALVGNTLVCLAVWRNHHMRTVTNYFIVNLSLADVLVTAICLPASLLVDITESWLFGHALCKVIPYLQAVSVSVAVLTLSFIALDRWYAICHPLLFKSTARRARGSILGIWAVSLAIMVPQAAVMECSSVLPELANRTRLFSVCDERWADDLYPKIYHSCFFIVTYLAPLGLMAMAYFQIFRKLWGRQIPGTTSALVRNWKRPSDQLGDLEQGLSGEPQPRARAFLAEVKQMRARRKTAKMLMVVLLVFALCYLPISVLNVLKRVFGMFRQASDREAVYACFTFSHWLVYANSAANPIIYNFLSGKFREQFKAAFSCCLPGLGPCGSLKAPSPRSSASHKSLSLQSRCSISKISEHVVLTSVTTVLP
# CHO parental Ca: ATP-evoked calcium signal inhibitors, parental CHO, primary screen, counter-screen for OX1R antagonist project, cell-based, fluorescence, Fluo-8 calcium dye | parental CHO-K1, ATP-induced calcium, Fluo-8 fluorescence | inhibition, % at 5.6 µM | hit rate 0.63% among 330,000 | AID 463079, 2010;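 active = inhibition above that plate's mean sample inhibition plus 3 SD, cut at about 26% in these data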;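 note: 0% = ATP-challenged DMSO wells and 100% = DMSO wells without ATP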
#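 material = parental CHO cells | also added = ATP as calcium-mobilizing challenge | dosing = single point at 5.6 µM | detection = intracellular calcium via Fluo-8 no-wash fluorescent dye | read-out = % inhibition | benchmarks = low control ATP plus DMSO, high control DMSO only | repeats = one well per compound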
# CHO-K1 Ca antag: nonselective inhibitor or artifact in parental CHO-K1 cells. hit rate 0.6% among 360,000. ATP-induced calcium, Fluo-8 fluorescence. AID 602250. inhibition, % at 3 µM;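 active = inhibition above a per-plate cutoff, the plate's mean sample inhibition plus 3 SD, cut at about 24% in these data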;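 note: 0% = DMSO plus EC80 ATP and 100% = DMSO alone without ATP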
# OX1R antag-2: antagonists of human orexin 1 receptor (OX1R); OX1R-expressing cells, FRET antagonist read-out; inhibition, % at 6.6 µM; hit rate 1.8% among 330,000; AID 485270, 2010; in the data active = inhibition mostly above about 38%, no sharp cut-off; inactive = mostly below about 40%;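 note: 0% = agonist challenge alone and 100% = reference antagonist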
# M1 PAM parental: nonselective calcium activators in parental CHO-K1 cells, primary screen, counter-screen for M1 PAM project, cell-based, Fluo-8 calcium fluorescence, full deck, 1536-well; ATP EC20; 0% at ATP EC20, 100% at ATP max; activation, % at 3 µM; hit rate 0.02% among 360,000;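 active = activation above the run cutoff, the mean activation of all test compounds plus 3 SD, cut at about 40% in these data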;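 note: peak over basal fluorescence ratio in a 140 s read after ATP addition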
# OX1R HTRF conf: OX1R (HCRTR1) antagonists, confirmation, cell-based, HTRF | shares compounds with OX1R antag-2 | OX1R-expressing cells, HTRF antagonist assay | inhibition, % at 6.6 µM | hit rate 49% among 1,800 | AID 492964, 2010; in the data active = inhibition above about 55%;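 note: CHO cells expressing OX1R stimulated with orexin A at about EC80; 0% = agonist challenge alone and 100% = reference antagonist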
# CHO-K1 HTRF: signal inhibition in parental CHO-K1 cells, counter-screen for OX1R antagonist project, cell-based, HTRF; HTRF counterscreen; hit rate 48% among 1,800; AID 493232, 2011; shares compounds with OX1R antag-2; inhibition, % at 6.6 µM; in the data active = inhibition above about 17%;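 note: 0% = agonist challenge with vehicle and 100% = vehicle alone without agonist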
# * marks the source's active call; other numbers are inactive results; . = no result given. A selection: hits, their analogues and other compounds. The true share with any hit is near 2.9%.
SMILES,CHO-K1 Ca ag,OX1R antag-1,CHO parental Ca,CHO-K1 Ca antag,OX1R antag-2,M1 PAM parental,OX1R HTRF conf,CHO-K1 HTRF
O=C(CSc1nc2ccccc2c(=O)n1-c1ccccc1)NCc1ccc2c(c1)OCO2,0,-10,-19,13,23,-14,.,.
CCNC1=C(Cl)C(=O)c2ccccc2C1=O,-1,-15,8,-6,178*,6,58*,93*
N#Cc1c(=O)c2nc(NCCCO)ncc2n2c(=O)c3ccccc3[nH]c12,-1,-14,7,9,19,-5,.,.
COC(=O)c1cc2ccccn2c2c(C(=O)OC)c(C(=O)OC)cc1-2,3,-15,-14,-1,94*,16,39,25*
COc1cccc(CN(C)C(=O)CC2C(=O)NCCN2C2Cc3ccccc3C2)c1 (stereo not drawn),0,-9,-16,11,18,-13,.,.
Cn1c2ccc(F)cc2c2nc3ccccc3nc21,1,17,-12,-5,87*,18,91*,-4
O=C(Nc1cc(-c2ccccc2)nn1-c1ccccc1)c1ccccc1F,0,-30,-11,-14,34,8,.,.
O=S(=O)(NCc1ccc2c(c1)OCO2)c1cccc(F)c1,0,.,.,-6,.,1,.,.
CCN1C(=O)c2cccc3c(S(=O)(=O)NCc4cccnc4)ccc1c23,2,-7,-2,-17,77*,18,30,14
CCN(CC)C(=O)CSc1nnc2nnc3cc(C)ccc3n12,0,-19,-21,-3,91*,-4,60*,103*
COc1cc2c(cc1OC)CN(C(=O)C1CCCN1S(=O)(=O)c1ccc(F)cc1)CC2 (stereo not drawn),1,-23,-13,-22,38,14,.,.
CCN(Cc1cnn(C)c1)C(=O)c1ccc(OC2CCN(S(=O)(=O)N(C)C)CC2)cc1,1,-2,-3,-14,14,3,.,.
CC(CC1C(C#N)=C(N)SC(N)=C1C#N)c1ccccc1 (stereo not drawn),14,8,9,-10,88*,5,24,2
C=CC[C@@H](CC(=O)N[C@H](CO)Cc1ccccc1)C(=O)N[C@@H](COC(=O)[C@@H](CC=C)Cc1ccc(F)cc1)Cc1ccccc1,1,-1,-31,-3,1,3,.,.
CCCOc1cccc(NC(=O)c2cc(C)oc2C)c1,-1,-47,-35,-6,78*,-1,20,13
N=c1c(C(=O)NCc2ccccc2)cc2c(=O)n3ccccc3nc2n1Cc1ccco1,0,-16,-25,-3,78*,18,32,11
CCOc1cccc(=O)c2c(C)n(Cc3ccco3)c(C)c12,0,-23,-15,0,16,12,.,.
O=C(c1cc([N+](=O)[O-])cc([N+](=O)[O-])c1)N(c1ccccn1)c1ccccn1,0,5,8,13,103*,-11,49,72*
Cc1ccc2ncnc(Nc3ccc(C)c(C)c3)c2c1,0,-29,-13,-11,78*,7,42,12
CCCCNC(=O)c1cc2c(=O)n3cccc(C)c3nc2n(CCN2CCOCC2)c1=N,1,-24,-38,1,112*,8,50,55*
CCOc1ccc(C(=O)Nc2ccc(N3CCN(C(C)=O)CC3)cc2)cc1[N+](=O)[O-],2,-26,-14,2,14,11,.,.
CCn1c2ccccc2c2cc(NC(C)=O)ccc21,0,-10,-9,-13,32,15,.,.
CCn1c(C)cc(O)c(C(=O)Nc2cccc(Cl)c2)c1=O,0,-8,-9,3,3,-15,.,.
Cc1ccc2nc3ccc(N4CCN(C)CC4)nn3c(=O)c2c1,0,-11,-13,3,77*,-2,36,25*
CC(=O)Nc1cccc(-c2nc3ccccc3o2)c1,0,25,-11,-2,80*,-6,66*,1
SMILES,CHO-K1 Ca ag,OX1R antag-1,CHO parental Ca,CHO-K1 Ca antag,OX1R antag-2,M1 PAM parental,OX1R HTRF conf,CHO-K1 HTRF
O=S(=O)(Nc1cc(S(=O)(=O)N2CCOCC2)ccc1NCC1CCCO1)c1ccccc1 (stereo not drawn),0,-31,-14,-15,12,8,.,.
CCOC(=O)c1cc2[nH]c3ccccc3c2[n+](-c2ccc([N+](=O)[O-])cc2)c1N,0,-1,-13,-2,138*,6,57*,69*
CCOc1ccc2c(c1)S/C(=C\c1cccs1)C(=O)N2,1,8,-13,-18,81*,18,72*,5
O=C(Nc1ccc2nc(-c3ccc(Br)o3)[nH]c2c1)c1cccs1,4,-23,-27,-22,83*,20,42,3
CCN(CC)CCCNC(=O)c1sc2ncn(CC(=O)Nc3ccc(C)c(Cl)c3)c(=O)c2c1C,1,-13,-16,3,15,9,.,.
S=C(NCc1ccccc1)C(=S)NCc1ccccc1,1,.,.,-14,.,11,.,.
COc1cccc2c(=O)ccoc12,0,-22,-5,10,13,-5,.,.
COc1ccc(S(=O)(=O)N2CCCCC2C(=O)O)cc1 (stereo not drawn),0,1,7,-18,15,23,.,.
COc1cccc(NC(=O)Nc2ccc3c(c2)N(C)C(=O)CS3)c1,15,3,13,21,82*,0,28,11
CCNC(=O)C1(C)CCCN(Cc2ccc(-n3ccnc3)cc2)C1 (stereo not drawn),1,.,.,-5,.,15,.,.
COc1ccc(NC(=O)C2(C)CCN2Cc2ccc(C(C)C)cc2)cc1OC (stereo not drawn),1,.,.,-3,.,3,.,.
CC(Oc1ccc(Cl)cc1Cl)C(=O)OCC(=O)c1c(N)n(C)c(=O)n(C)c1=O (stereo not drawn),3,6,-18,-25,10,-9,.,.
COc1ccc(NC(=O)c2ccc(NCC3CCCO3)c([N+](=O)[O-])c2)cc1 (stereo not drawn),0,5,0,7,77*,-12,29,18*
Cc1nc2ccccc2c(=O)n1CCc1ccccc1,3,-12,-10,4,33,6,.,.
COc1ccccc1NC(=S)NC(NC(=O)CC(C)C)C(Cl)(Cl)Cl (stereo not drawn),2,-24,-11,-18,15,10,.,.
COc1ccc(-c2ccc(SCC(=O)N3CC(=O)Nc4ccccc43)nn2)cc1,2,-18,-5,-15,97*,16,19,6

# Assay outcomes deposited in PubChem by The Scripps Research Institute Molecular Screening Center.
